Measurements taken from ChEMBL document CHEMBL3352316, “Optimization of physicochemical properties and safety profile of novel bacterial topoisomerase type II inhibitors (NBTIs) with activity against Pseudomonas aeruginosa” (Bioorg Med Chem, 2014).
≈ marks a conversion by molar mass, not a printed value.

Key:
[1] = Aqueous solubility of the compound; format: physicochemical; settings: buffer
[2] = system: Pseudomonas aeruginosa; experiment: Antimicrobial activity against Pseudomonas aeruginosa PAO1 after 18 to 20 hrs by broth microdilution; format: functional
In short: (§1)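 Broth microdilution followed CLSI guidelines in Mueller Hinton broth. Inocula were grown 18–20 h at 35 °C on blood agar. Compound in DMSO was tested in doubling dilutions from 64 to 0.06 µg/mL, at 2% DMSO final. Plates were incubated 18–20 h and read at OD 620 nm. MIC was taken as the concentration giving >90% growth inhibition.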

[3] = Inhibition of Escherichia coli topoisomerase IV ATPase activity
[4] = Fraction unbound in human plasma by LC/MS-MS analysis; format: ADME, cell-free
In short: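 Equilibrium dialysis: 10 µM compound was spiked into human plasma against phosphate buffer and rotated at 37 °C for 16 h. Plasma and buffer concentrations were quantified by LC/MS–MS with a C18 column and ESI MRM detection.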

[5] = system: Staphylococcus aureus; experiment: Antimicrobial activity against methicillin-susceptible Staphylococcus aureus after 18 to 20 hrs by broth microdilution; format: functional; in short: as §1
[6] = target: Voltage-gated inwardly rectifying potassium channel KCNH2 (Homo sapiens, UniProt Q12809); experiment: Inhibition of human ERG by cell-based patch clamp method
Sequence of Voltage-gated inwardly rectifying potassium channel KCNH2 (Q12809 whole entry): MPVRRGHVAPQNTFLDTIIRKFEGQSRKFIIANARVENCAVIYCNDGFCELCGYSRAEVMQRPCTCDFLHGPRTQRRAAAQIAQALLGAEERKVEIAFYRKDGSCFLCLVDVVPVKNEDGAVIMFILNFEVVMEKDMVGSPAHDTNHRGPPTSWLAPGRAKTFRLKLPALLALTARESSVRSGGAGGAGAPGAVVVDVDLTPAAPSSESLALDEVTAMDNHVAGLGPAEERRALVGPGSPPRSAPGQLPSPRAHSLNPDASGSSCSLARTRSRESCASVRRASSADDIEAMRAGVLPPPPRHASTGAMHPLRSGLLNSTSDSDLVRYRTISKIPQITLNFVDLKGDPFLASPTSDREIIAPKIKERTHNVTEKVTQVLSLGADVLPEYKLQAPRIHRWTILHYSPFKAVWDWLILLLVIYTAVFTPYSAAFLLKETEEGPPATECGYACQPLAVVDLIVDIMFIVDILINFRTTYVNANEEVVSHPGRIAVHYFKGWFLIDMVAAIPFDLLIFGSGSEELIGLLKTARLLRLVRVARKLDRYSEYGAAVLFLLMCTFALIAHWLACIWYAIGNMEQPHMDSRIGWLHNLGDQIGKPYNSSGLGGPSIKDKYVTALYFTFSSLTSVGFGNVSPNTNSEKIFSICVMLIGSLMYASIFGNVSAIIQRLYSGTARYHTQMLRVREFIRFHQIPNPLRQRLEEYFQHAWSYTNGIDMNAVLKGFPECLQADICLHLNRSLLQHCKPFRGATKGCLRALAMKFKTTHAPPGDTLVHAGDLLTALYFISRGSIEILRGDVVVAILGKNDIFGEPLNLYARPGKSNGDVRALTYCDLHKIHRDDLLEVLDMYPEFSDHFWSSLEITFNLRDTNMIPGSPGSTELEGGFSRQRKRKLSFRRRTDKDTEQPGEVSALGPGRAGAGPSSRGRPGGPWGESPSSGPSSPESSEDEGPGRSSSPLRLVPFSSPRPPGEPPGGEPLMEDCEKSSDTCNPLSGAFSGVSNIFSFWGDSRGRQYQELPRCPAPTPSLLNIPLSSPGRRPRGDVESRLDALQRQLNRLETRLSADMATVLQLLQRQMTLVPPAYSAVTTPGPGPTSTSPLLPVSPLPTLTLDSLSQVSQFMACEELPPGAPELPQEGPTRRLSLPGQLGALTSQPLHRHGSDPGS

[7] = system: Escherichia coli; experiment: Antimicrobial activity against Escherichia coli W3110 after 18 to 20 hrs by broth microdilution; format: functional; settings: K-12 substr. W3110; in short: as §1
[8] = Partition co-efficient, log D of the compound at pH 7.4 by shake flask method; format: physicochemical; settings: buffer
In short: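 Shake-flask method with 10 mM phosphate buffer pH 7.4 against n-octanol, shaken 1 h at 1200 rpm to equilibrium. Analysis was by LC/UV with MS confirmation.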

[9] = system: Escherichia coli; experiment: Antimicrobial activity against Escherichia coli after 18 to 20 hrs by broth microdilution; format: functional; in short: as §1
[10] = Clearance in rat at 10 mg/kg, iv; format: ADME, organism-based; set-up: dose 10 mg/kg, route intravenous; settings: in vivo
In short: (§2)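 Male rats (Wistar Han) and Beagle dogs received 10 mg/kg as a 15 min iv infusion. Serial 200 µL whole-blood samples were taken from 0 to 24 h. Plasma levels were measured by LC–MS/MS against a standard curve after methanol protein precipitation. Parameters were estimated non-compartmentally.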

[11] = target: Voltage-dependent T-type calcium channel subunit alpha-1H (Homo sapiens, UniProt O95180); experiment: Inhibition of […] channel Cav3.2 (unknown origin)
Sequence of Voltage-dependent T-type calcium channel subunit alpha-1H (O95180 whole entry): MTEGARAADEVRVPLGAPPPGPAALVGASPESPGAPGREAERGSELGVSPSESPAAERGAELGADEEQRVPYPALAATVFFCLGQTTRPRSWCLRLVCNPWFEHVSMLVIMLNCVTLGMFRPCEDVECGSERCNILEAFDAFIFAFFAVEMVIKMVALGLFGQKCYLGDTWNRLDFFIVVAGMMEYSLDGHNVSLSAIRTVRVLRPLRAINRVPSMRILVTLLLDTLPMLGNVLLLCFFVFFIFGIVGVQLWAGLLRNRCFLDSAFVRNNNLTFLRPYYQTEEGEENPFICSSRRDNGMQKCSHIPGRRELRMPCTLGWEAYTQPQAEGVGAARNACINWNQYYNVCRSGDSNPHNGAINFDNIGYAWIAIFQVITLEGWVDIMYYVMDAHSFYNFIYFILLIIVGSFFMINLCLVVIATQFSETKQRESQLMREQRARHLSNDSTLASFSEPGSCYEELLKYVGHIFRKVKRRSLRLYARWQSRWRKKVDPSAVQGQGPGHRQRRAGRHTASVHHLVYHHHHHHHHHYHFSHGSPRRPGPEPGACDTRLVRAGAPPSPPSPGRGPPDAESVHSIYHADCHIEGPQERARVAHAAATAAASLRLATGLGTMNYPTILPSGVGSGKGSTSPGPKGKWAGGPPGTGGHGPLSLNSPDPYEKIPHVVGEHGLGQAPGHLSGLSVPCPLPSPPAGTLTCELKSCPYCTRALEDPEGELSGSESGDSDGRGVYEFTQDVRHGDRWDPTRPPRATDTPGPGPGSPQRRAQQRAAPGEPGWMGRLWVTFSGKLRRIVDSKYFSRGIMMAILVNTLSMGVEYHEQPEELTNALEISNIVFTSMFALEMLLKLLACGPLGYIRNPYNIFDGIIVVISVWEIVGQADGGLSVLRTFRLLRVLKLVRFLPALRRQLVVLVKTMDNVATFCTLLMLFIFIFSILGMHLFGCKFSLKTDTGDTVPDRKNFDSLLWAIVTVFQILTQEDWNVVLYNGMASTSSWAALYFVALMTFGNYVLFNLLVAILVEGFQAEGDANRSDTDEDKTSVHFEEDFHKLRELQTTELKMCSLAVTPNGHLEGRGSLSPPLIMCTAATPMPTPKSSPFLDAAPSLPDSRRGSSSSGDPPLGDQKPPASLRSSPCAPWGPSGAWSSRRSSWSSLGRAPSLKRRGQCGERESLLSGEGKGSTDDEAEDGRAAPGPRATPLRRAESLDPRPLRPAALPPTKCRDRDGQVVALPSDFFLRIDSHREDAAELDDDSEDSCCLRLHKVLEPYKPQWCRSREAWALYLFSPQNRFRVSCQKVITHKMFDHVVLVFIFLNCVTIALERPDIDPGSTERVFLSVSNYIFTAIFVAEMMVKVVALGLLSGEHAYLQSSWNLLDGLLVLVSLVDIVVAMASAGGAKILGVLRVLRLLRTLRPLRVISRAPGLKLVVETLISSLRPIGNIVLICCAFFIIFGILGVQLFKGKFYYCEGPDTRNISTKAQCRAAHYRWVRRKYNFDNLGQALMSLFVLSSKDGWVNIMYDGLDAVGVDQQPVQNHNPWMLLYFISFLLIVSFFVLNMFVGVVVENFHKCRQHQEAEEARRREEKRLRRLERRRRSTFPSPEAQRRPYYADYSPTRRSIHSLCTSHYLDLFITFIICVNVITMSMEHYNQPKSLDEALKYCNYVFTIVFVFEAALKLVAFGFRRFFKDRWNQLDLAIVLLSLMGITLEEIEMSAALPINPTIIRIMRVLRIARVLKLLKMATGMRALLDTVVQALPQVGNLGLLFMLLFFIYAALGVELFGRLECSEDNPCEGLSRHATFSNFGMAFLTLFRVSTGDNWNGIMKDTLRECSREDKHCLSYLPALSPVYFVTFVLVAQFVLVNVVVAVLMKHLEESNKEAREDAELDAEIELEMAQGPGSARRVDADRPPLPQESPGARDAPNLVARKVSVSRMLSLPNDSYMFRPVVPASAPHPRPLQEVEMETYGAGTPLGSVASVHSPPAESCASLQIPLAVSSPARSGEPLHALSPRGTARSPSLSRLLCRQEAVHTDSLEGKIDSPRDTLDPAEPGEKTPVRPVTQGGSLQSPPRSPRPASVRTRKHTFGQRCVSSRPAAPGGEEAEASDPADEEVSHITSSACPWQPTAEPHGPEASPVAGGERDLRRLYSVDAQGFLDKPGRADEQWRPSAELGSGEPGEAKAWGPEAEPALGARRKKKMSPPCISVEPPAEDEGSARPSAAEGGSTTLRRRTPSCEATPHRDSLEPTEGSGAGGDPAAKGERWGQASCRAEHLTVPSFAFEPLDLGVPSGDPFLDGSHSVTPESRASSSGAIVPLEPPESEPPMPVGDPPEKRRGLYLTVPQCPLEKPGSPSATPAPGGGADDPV
In short: (§3)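 Automated IonWorks patch clamp was run on CHO or HEK cells expressing each channel. A channel-specific voltage pulse was applied before compound and again about 3 min after addition.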

[12] = target: Potassium voltage-gated channel subfamily A member 5 (Homo sapiens, UniProt P22460); experiment: Inhibition of potassium channel Kv1.5 (unknown origin); in short: as §3
Sequence of Potassium voltage-gated channel subfamily A member 5 (P22460 whole entry): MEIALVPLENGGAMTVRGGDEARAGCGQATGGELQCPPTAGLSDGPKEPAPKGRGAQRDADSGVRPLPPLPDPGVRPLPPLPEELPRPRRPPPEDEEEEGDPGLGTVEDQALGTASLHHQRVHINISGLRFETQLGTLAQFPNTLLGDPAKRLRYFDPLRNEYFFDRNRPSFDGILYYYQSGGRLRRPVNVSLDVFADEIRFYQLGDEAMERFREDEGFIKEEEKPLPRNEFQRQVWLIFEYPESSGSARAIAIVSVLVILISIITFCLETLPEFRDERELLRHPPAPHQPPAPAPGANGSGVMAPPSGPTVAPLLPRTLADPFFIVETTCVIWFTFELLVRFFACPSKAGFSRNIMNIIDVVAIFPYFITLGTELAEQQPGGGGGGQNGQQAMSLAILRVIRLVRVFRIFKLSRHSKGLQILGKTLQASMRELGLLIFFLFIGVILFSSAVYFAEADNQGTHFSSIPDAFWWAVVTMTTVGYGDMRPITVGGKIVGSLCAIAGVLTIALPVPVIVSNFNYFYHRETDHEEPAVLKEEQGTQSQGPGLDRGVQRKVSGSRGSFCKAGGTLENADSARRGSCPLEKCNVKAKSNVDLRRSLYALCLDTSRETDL

[13] = target: 5-hydroxytryptamine receptor 4 (Homo sapiens) (UniProt Q13639); experiment: Inhibition of 5-HT4 receptor (unknown origin) at 30 uM
Sequence of 5-hydroxytryptamine receptor 4 (Homo sapiens) (Q13639 whole entry): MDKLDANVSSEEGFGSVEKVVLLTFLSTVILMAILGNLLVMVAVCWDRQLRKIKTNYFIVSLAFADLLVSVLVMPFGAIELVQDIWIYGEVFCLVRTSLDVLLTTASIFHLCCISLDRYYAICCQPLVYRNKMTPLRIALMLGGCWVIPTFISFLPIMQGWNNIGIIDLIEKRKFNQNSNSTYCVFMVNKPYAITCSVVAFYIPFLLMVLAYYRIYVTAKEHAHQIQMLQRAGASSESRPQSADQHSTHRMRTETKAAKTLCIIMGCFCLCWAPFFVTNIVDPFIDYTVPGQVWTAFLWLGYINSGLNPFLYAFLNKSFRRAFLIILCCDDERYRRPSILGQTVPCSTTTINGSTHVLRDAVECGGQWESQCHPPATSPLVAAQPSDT

[14] = Clearance in beagle dog at 10 mg/kg, iv; format: ADME, organism-based, Canis lupus familiaris; set-up: dose 10 mg/kg, route intravenous; settings: in vivo; in short: as §2
[15] = target: Sodium-dependent noradrenaline transporter (Homo sapiens) (UniProt P23975); experiment: Inhibition of NET (unknown origin) at 30 uM
Sequence of Sodium-dependent noradrenaline transporter (Homo sapiens) (P23975 whole entry): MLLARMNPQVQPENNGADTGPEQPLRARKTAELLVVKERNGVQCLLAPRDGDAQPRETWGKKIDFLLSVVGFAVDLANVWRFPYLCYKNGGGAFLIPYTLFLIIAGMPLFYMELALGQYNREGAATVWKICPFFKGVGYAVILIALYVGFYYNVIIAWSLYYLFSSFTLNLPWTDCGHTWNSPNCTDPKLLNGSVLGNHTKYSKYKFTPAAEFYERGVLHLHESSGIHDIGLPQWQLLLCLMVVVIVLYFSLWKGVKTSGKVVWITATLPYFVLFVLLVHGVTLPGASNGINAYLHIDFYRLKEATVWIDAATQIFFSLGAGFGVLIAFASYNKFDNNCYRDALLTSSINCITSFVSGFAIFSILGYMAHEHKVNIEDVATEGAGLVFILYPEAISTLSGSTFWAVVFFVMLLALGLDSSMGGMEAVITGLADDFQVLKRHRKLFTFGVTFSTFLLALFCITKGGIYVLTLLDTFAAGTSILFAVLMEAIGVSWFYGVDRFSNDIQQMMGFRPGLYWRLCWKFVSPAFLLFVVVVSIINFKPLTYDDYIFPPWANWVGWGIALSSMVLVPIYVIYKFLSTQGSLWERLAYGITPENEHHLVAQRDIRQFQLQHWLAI

[16] = target: T1, Potassium voltage-gated channel subfamily KQT member 1 (Homo sapiens, UniProt P51787); experiment: Inhibition of potassium channel IKs (unknown origin); in short: as §3
T1 sequence (P51787 whole entry): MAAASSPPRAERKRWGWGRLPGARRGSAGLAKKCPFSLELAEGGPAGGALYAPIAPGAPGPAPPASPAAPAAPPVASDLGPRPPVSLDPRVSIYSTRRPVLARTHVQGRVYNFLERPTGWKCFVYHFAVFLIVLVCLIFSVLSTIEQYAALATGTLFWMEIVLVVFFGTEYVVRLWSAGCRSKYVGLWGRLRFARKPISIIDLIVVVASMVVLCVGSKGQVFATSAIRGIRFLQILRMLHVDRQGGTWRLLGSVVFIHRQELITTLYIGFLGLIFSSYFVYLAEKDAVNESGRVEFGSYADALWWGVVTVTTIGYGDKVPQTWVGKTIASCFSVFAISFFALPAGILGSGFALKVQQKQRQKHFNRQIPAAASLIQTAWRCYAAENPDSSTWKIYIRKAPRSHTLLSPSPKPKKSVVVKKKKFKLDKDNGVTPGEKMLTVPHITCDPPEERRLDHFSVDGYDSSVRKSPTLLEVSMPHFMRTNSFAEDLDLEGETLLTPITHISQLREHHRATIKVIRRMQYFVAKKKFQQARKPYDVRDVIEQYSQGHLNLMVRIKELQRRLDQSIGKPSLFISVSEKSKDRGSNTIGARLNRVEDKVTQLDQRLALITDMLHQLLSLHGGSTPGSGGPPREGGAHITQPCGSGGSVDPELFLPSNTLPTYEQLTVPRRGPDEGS

[17] = Volume of distribution in beagle dog at 10 mg/kg, iv; format: ADME, organism-based, Canis lupus familiaris; set-up: dose 10 mg/kg, route intravenous; settings: in vivo; in short: as §2
[18] = AUC in beagle dog at 10 mg/kg, iv; format: ADME, organism-based, Canis lupus familiaris; set-up: dose 10 mg/kg, route intravenous; settings: plasma; in short: as §2
[19] = Half life in beagle dog at 10 mg/kg, iv; format: ADME, organism-based, Canis lupus familiaris; set-up: dose 10 mg/kg, route intravenous; settings: in vivo; in short: as §2
[20] = target: Voltage-dependent L-type calcium channel subunit alpha-1C (Homo sapiens, UniProt Q13936); experiment: Inhibition of […] channel Cav1.2 (unknown origin); in short: as §3
[21] = target: Sodium-dependent serotonin transporter (Homo sapiens) (UniProt P31645); experiment: Inhibition of SERT (unknown origin) at 30 uM
[22] = system: Klebsiella pneumoniae; experiment: Antimicrobial activity against Klebsiella pneumoniae after 18 to 20 hrs by broth microdilution; format: functional; in short: as §1
[23] = AUC in rat at 10 mg/kg, iv; format: ADME, organism-based; set-up: dose 10 mg/kg, route intravenous; settings: plasma; in short: as §2
[24] = Volume of distribution in rat at 10 mg/kg, iv; format: ADME, organism-based; set-up: dose 10 mg/kg, route intravenous; settings: in vivo; in short: as §2
[25] = Half life in rat at 10 mg/kg, iv; format: ADME, organism-based; set-up: dose 10 mg/kg, route intravenous; settings: in vivo; in short: as §2
[26] = target: Sodium channel protein type 5 subunit alpha (Homo sapiens, UniProt Q14524); experiment: Inhibition of […] channel Nav1.5 (unknown origin); in short: as §3
[27] = system: Pseudomonas aeruginosa; experiment: Antimicrobial activity against Pseudomonas aeruginosa clinical isolate after 18 to 20 hrs by broth microdilution; format: functional; in short: as §1

Row | Compound | solubility [1] | MIC90 [2] | IC50 [3] | fraction unbound [4] | MIC90 [5] | IC50 [6] | MIC90 [7] | logD [8] | other results
1 | COc1cc2c(cc1F)ncc(=O)n2C[C@H](N)[C@H]1CC[C@H](NCc2ncc3c(n2)NC(=O)CO3)CC1 | > 333 µM | 2 µg/mL (≈ 4.02 µM) | 0.004 µM | 0.56 | 4 µg/mL (≈ 8.04 µM) | > 333 µM | 2 µg/mL (≈ 4.02 µM) | -0.42 | 
2 | COc1ccc2ncc(=O)n(C[C@H](N)[C@H]3CC[C@H](NCc4ncc5c(n4)NC(=O)CO5)CC3)c2c1 | > 333 µM | 0.5 µg/mL (≈ 1.04 µM) | 0.002 µM | 0.6 | 1 µg/mL (≈ 2.09 µM) | > 333 µM | 0.2 µg/mL (≈ 0.417 µM) | -0.48 | 
3 | COc1ccc2ncc(=O)n(CC[C@]3(N)CC[C@H](NCc4ccc5c(n4)NC(=O)CO5)CC3)c2c1 | > 333 µM | 8 µg/mL (≈ 16.7 µM) | 0.002 µM |  | 2 µg/mL (≈ 4.18 µM) |  | 1 µg/mL (≈ 2.09 µM) |  | 
4 | COc1ccc2ncc(=O)n(C[C@H](N)[C@H]3CC[C@H](NCc4ccc5c(n4)NC(=O)CO5)CC3)c2c1 | > 333 µM | 0.5 µg/mL (≈ 1.04 µM) | 0.001 µM | 0.7 | 1 µg/mL (≈ 2.09 µM) | > 333 µM | 0.5 µg/mL (≈ 1.04 µM) | -0.36 | 
5 | COc1cnc2ccc(=O)n(C[C@H](N)[C@H]3CC[C@H](NCc4ccc5c(n4)NC(=O)CO5)CC3)c2c1 | > 333 µM | 1 µg/mL (≈ 2.09 µM) | 0.002 µM | 0.78 | 8 µg/mL (≈ 16.7 µM) | > 333 µM | 0.5 µg/mL (≈ 1.04 µM) | -0.86 | MIC90 [9]: 0.5 µg/mL (≈ 1.04 µM); clearance [10]: 47 mL/min/kg; IC50 [11]: > 333 µM; IC50 [12]: > 333 µM; inhibition [13]: 32%; clearance [14]: 14 mL/min/kg; inhibition [15]: 52%; IC50 [16]: > 333 µM; Vd [17]: 2.7 L/kg; AUC [18]: 3800 ng·h/mL; half-life [19]: 8 h; IC50 [20]: > 333 µM; inhibition [21]: 32%; MIC90 [22]: 8 µg/mL (≈ 16.7 µM); AUC [23]: 3900 ng·h/mL; Vd [24]: 13 L/kg; half-life [25]: 9 h; IC50 [26]: > 333 µM; MIC90 [27]: 4 µg/mL (≈ 8.36 µM)
6 | N[C@@H](Cn1c(=O)cnc2ccc(F)cc21)[C@H]1CC[C@H](NCc2ccc3c(n2)NC(=O)CO3)CC1 | > 333 µM | 0.25 µg/mL (≈ 0.536 µM) | 0.028 µM | 0.7 | 1 µg/mL (≈ 2.14 µM) | 174 µM | < 0.06 µg/mL | -0.41 | 
7 | COc1ccc2ncc(=O)n(CC(N)C3(F)CCC(NCc4ccc5c(n4)NC(=O)CO5)CC3)c2c1 (racemic) | > 333 µM | 8 µg/mL (≈ 16.1 µM) | 0.005 µM | 0.68 | 0.5 µg/mL (≈ 1.01 µM) | > 33 µM | 2 µg/mL (≈ 4.03 µM) | 0.25 | 
8 | Cc1cc(=O)n(C[C@H](N)[C@H]2CC[C@H](NCc3ncc4c(n3)NC(=O)CO4)CC2)c2cc(F)ccc12 | > 333 µM | 2 µg/mL (≈ 4.16 µM) | 0.002 µM | 0.66 | 4 µg/mL (≈ 8.32 µM) | > 333 µM | 0.5 µg/mL (≈ 1.04 µM) | 0.06 | 
9 | Cc1cc(=O)n(C[C@H](N)[C@H]2CC[C@H](NCc3ccc4c(n3)NC(=O)CO4)CC2)c2cc(F)ccc12 | > 333 µM | 0.5 µg/mL (≈ 1.04 µM) | 0.003 µM | 0.64 | 1 µg/mL (≈ 2.09 µM) |  | 0.5 µg/mL (≈ 1.04 µM) | -0.05 | 
10 | C[C@H]1COc2c(N3CCN(C)CC3)c(F)cc3c(=O)c(C(=O)O)cn1c23.C[C@H]1COc2c(N3CCN(C)CC3)c(F)cc3c(=O)c(C(=O)O)cn1c23.O [LEVOFLOXACIN] |  |  |  |  |  |  |  |  | MIC90 [9]: 16 µg/mL; MIC90 [22]: 64 µg/mL; MIC90 [27]: 16 µg/mL
11 | COc1cnc2ccc(=O)n(C[C@@H](N)[C@H]3CC[C@H](NCc4ccc5c(n4)NC(=O)CO5)CC3)c2c1 | > 333 µM | 16 µg/mL (≈ 33.4 µM) | 0.033 µM | > 0.7 | 128 µg/mL (≈ 267 µM) | > 100 µM | 8 µg/mL (≈ 16.7 µM) | -0.84 | 
12 | CNC(Cn1c(=O)cnc2cc(F)c(OC)cc21)[C@H]1CC[C@H](NCc2ncc3c(n2)NC(=O)CO3)CC1 (mixture of isomers) | > 333 µM | > 64 µg/mL | 0.039 µM |  | 64 µg/mL (≈ 125 µM) |  | 16 µg/mL (≈ 31.3 µM) |  | 
13 | COc1ccc2ccc(=O)n(C[C@H](N)[C@H]3CC[C@H](NCc4ncc5c(n4)NC(=O)CO5)CC3)c2c1 | > 333 µM | 2 µg/mL (≈ 4.18 µM) | 0.005 µM | 0.71 | 8 µg/mL (≈ 16.7 µM) | > 100 µM | 0.5 µg/mL (≈ 1.04 µM) | -0.54 | 
14 | N[C@@H](Cn1c(=O)ccc2ncc(F)cc21)[C@H]1CC[C@H](NCc2ccc3c(n2)NC(=O)CO3)CC1 | > 333 µM | 2 µg/mL (≈ 4.29 µM) | 0.034 µM |  | 16 µg/mL (≈ 34.3 µM) | > 100 µM | 1 µg/mL (≈ 2.14 µM) | -1.02 | 
